Source: ChEMBL document CHEMBL1137710, “Synthesis and in vitro antitumor activity of new quinoxaline derivatives” (2009)

Key:
Assay type in all cases: functional
[1] = system: T47D; assay: Growth inhibition of human T47D cells after 48 hrs by sulforhodamine B assay
In short: (§1)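 Run in the NCI 60-human-tumour-cell-line panel, tested over a 5-log dose range. Dose–response curves gave three values per cell line, each as a log10 molar concentration: GI50 (50% inhibition of net cell growth), TGI (total inhibition of net growth) and LC50 (50% net cell death). The mean graph midpoint is the arithmetic mean over all lines, with insensitive lines entered at the highest concentration tested.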

[2] = system: SNB-75; assay: Growth inhibition of human SNB75 cells after 48 hrs by sulforhodamine B assay; details: SNB-75, 48 h; in short: as §1
[3] = system: EKVX; assay: Growth inhibition of human EKVX cells after 48 hrs by sulforhodamine B assay
In short: (§2)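 NCI 60-human-tumor-cell-line panel, with compounds tested over a 5-log dose range. Values are taken from dose-response curves as log10 molar concentrations: GI50 is 50% net growth inhibition, TGI is total growth inhibition, and LC50 is 50% net cell death.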

[4] = Growth inhibition of human […] cells after 48 hrs by sulforhodamine B assay; in short: as §2
[5] = system: SK-MEL-28; assay: Growth inhibition of human SK-MEL-28 cells after 48 hrs by sulforhodamine B assay; details: SK-MEL-28, 48 h; in short: as §2
[6] = system: A498; assay: Growth inhibition of human A498 cells after 48 hrs by sulforhodamine B assay; details: A498, 48 h; in short: as §2
[7] = system: CCRF-CEM; assay: Growth inhibition of human CCRF-CEM cells after 48 hrs by sulforhodamine B assay; in short: as §2
[8] = system: HOP-92; assay: Growth inhibition of human HOP92 cells after 48 hrs by sulforhodamine B assay; details: HOP-92, 48 h; in short: as §2
[9] = system: SR; assay: Growth inhibition of human SR cells after 48 hrs by sulforhodamine B assay; in short: as §1
[10] = system: A549; assay: Growth inhibition of human A549 cells after 48 hrs by sulforhodamine B assay; details: A549, 48 h; in short: as §2
[11] = system: K562; assay: Growth inhibition of human K562 cells after 48 hrs by sulforhodamine B assay; details: K562, 48 h; in short: as §2
[12] = system: HCT-116; assay: Growth inhibition of human HCT116 cells after 48 hrs by sulforhodamine B assay; details: HCT-116, 48 h; in short: as §2
[13] = system: NCI-H226; assay: Growth inhibition of human NCI-H226 cells after 48 hrs by sulforhodamine B assay; details: NCI-H226, 48 h; in short: as §2
[14] = system: SN12C; assay: Growth inhibition of human SN12C cells after 48 hrs by sulforhodamine B assay; in short: as §1
[15] = system: HT-29; assay: Growth inhibition of human HT-29 cells after 48 hrs by sulforhodamine B assay; details: HT-29, 48 h; in short: as §2
[16] = system: NCI/ADR-RES; assay: Growth inhibition of human NCI/ADR-RES cells after 48 hrs by sulforhodamine B assay; in short: as §2
[17] = system: SW-620; assay: Growth inhibition of human SW620 cells after 48 hrs by sulforhodamine B assay; details: SW-620, 48 h; in short: as §1
[18] = system: HL-60(TB); assay: Growth inhibition of human HL-60(TB) cells after 48 hrs by sulforhodamine B assay; details: HL-60, 48 h
In short: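 Tested only on compounds active in a three-line prescreen, in the NCI 60-human-tumour-cell-line panel over a 5-log dose range. Values come from dose–response curves as log10 molar GI50, the concentration inhibiting 50% net cell growth. Log10 TGI (total growth inhibition) and log10 LC50 (50% net cell death) were derived too. Mean graph midpoints include insensitive lines at the highest concentration tested.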

[19] = system: M14; assay: Growth inhibition of human M14 cells after 48 hrs by sulforhodamine B assay; details: M14, 48 h; in short: as §2
[20] = system: DU-145; assay: Growth inhibition of human DU145 cells after 48 hrs by sulforhodamine B assay; details: DU-145, 48 h; in short: as §2
[21] = system: SK-MEL-2; assay: Growth inhibition of human SK-MEL-2 cells after 48 hrs by sulforhodamine B assay; details: SK-MEL-2, 48 h; in short: as §2
[22] = system: HCT-15; assay: Growth inhibition of human HCT15 cells after 48 hrs by sulforhodamine B assay; details: HCT-15, 48 h; in short: as §2
[23] = system: RXF 393; assay: Growth inhibition of human RXF393 cells after 48 hrs by sulforhodamine B assay; details: RXF 393, 48 h; in short: as §2
[24] = system: BT-549; assay: Growth inhibition of human BT549 cells after 48 hrs by sulforhodamine B assay; details: BT-549, 48 h; in short: as §2
[25] = system: ACHN; assay: Growth inhibition of human ACHN cells after 48 hrs by sulforhodamine B assay
[26] = system: UACC-62; assay: Growth inhibition of human UACC62 cells after 48 hrs by sulforhodamine B assay; details: UACC-62, 48 h; in short: as §1
[27] = system: NCI-H23; assay: Growth inhibition of human NCI-H23 cells after 48 hrs by sulforhodamine B assay; details: NCI-H23, 48 h; in short: as §2
[28] = system: Malme-3M; assay: Growth inhibition of human MALME-3M cells after 48 hrs by sulforhodamine B assay; in short: as §2
[29] = system: LOX IMVI; assay: Growth inhibition of human LOXIMVI cells after 48 hrs by sulforhodamine B assay; in short: as §2
[30] = read-out: pLC50 (the source's name) (converted)

## COc1ccc(CNc2nc3cc(N)cc(N)c3nc2-c2ccccc2)cc1
[1]
  GI50: 2.82 µM
[1]; [30]
  CC50: 72.4 µM
[1]; read-out: pTGI (converted)
  TGI: 11 µM
[2]
  LC50: 72.4 µM
[2]; read-out: pTGI (converted)
  TGI: 30.2 µM
[3]
  GI50: 14.8 µM
  LC50 (50% net cell kill): 53.7 µM
[3]; read-out: pTGI (converted)
  TGI: 28.2 µM
[4]
  GI50: 4.17 µM
  LC50: > 100 µM
[4]; read-out: pTGI (converted)
  TGI: 15.8 µM
[5]
  GI50: 17.4 µM
[5]; [30]
  CC50: 60.3 µM
[5]; read-out: pTGI (converted)
  TGI: 32.4 µM
[6]
  GI50: > 100 µM
[6]; [30]
  CC50: > 100 µM
[6]; read-out: pTGI (converted)
  TGI: > 100 µM
[7]
  GI50: 3.39 µM
  LC50: > 100 µM
[7]; read-out: pTGI (converted)
  TGI: 64.6 µM
[8]
  GI50: 12.9 µM
  LC50 (50% net cell death): > 100 µM
[8]; read-out: pTGI (converted)
  TGI: 37.2 µM
[9]
  GI50: 4.07 µM
  LC50 (concentration giving 50% net cell death): > 100 µM
[9]; read-out: pTGI (converted)
  TGI: > 100 µM
[10]
  GI50: 21.4 µM
  LC50: > 100 µM
[10]; read-out: pTGI (converted)
  TGI: 60.3 µM
[11]
  GI50: 25.1 µM
  LC50: > 100 µM
[11]; read-out: pTGI (converted)
  TGI: 97.7 µM
[12]
  GI50: 14.5 µM
  LC50 (concentration causing 50% net cell death): 52.5 µM
[12]; read-out: pTGI (converted)
  TGI: 27.5 µM
[13]
  GI50: 20.4 µM
  LC50: > 100 µM
[13]; read-out: pTGI (converted)
  TGI: 70.8 µM
[14]
  GI50: 17 µM
[14]; [30]
  CC50: 69.2 µM
[14]; read-out: pTGI (converted)
  TGI: 34.7 µM
[15]
  GI50: 24.5 µM
  LC50: > 100 µM
[15]; read-out: pTGI (converted)
  TGI: 60.3 µM
[16]
  GI50: 22.9 µM
[16]; [30]
  CC50: > 100 µM
[16]; read-out: pTGI (converted)
  TGI: 83.2 µM
[17]
  GI50: 12.9 µM
[17]; [30]
  CC50: 70.8 µM
[17]; read-out: pTGI (converted)
  TGI: 30.2 µM
[18]
  GI50: 13.5 µM
  LC50: > 100 µM
[18]; read-out: pTGI (converted)
  TGI: 51.3 µM
[19]
  GI50: 18.2 µM
[19]; [30]
  CC50: 57.5 µM
[19]; read-out: pTGI (converted)
  TGI: 32.4 µM
[20]
  GI50: 21.9 µM
[20]; [30]
  CC50: > 100 µM
[20]; read-out: pTGI (converted)
  TGI: 57.5 µM
[21]
  GI50: 14.8 µM
[21]; [30]
  CC50: 57.5 µM
[21]; read-out: pTGI (converted)
  TGI: 28.8 µM
[22]
  GI50: 15.8 µM
  LC50: 75.9 µM
[22]; read-out: pTGI (converted)
  TGI: 34.7 µM
[23]
  GI50: 5.37 µM
[23]; [30]
  CC50: 44.7 µM
[23]; read-out: pTGI (converted)
  TGI: 18.2 µM
[24]
  GI50: 6.46 µM
[24]; [30]
  CC50: > 100 µM
[24]; read-out: pTGI (converted)
  TGI: 30.9 µM
[25]
  GI50: 14.8 µM
[25]; [30]
  CC50: 75.9 µM
[25]; read-out: pTGI (converted)
  TGI: 33.9 µM
[26]
  GI50: 14.8 µM
[26]; [30]
  CC50: 58.9 µM
[26]; read-out: pTGI (converted)
  TGI: 29.5 µM
[27]
  GI50: 17 µM
  LC50 (50% net cell kill concentration): 70.8 µM
[27]; read-out: pTGI (converted)
  TGI: 34.7 µM
[28]
  GI50: 10.7 µM
[28]; [30]
  CC50: 47.9 µM
[28]; read-out: pTGI (converted)
  TGI: 22.4 µM
[29]
  GI50: 13.5 µM
  LC50: 55 µM
[29]; read-out: pTGI (converted)
  TGI: 27.5 µM
